One may read the inhibition as how much of the control response was suppressed.

Test [1] deals with Proto-oncogene tyrosine-protein kinase ROS (Homo sapiens) (UniProt P08922). The test is described as follows: Inhibition of ROS1 at 1 uM in presence of 10 uM ATP by Select Screen kinase assay relative to untreated control. The gist of the method:
(§1)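 Commercial SelectScreen profiling panel of 220 purified kinases. Each kinase was tested at a single inhibitor concentration of 1 μM, and activity was expressed as percent inhibition.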

Test [2] has as its target SRSF protein kinase 1 (Homo sapiens) (UniProt Q96SB4). The test is described as follows: Inhibition of SRPK1 at 1 uM in presence of 100 uM ATP by Select Screen kinase assay relative to untreated control. The gist of the method:
as §1

For test [3], the target named is SRSF protein kinase 2 (Homo sapiens) (UniProt P78362). Put plainly: Inhibition of SRPK2 at 1 uM in presence of 10 uM ATP by Select Screen kinase assay relative to untreated control. An outline of the steps: as §1
The target of test [4] is Tyrosine-protein kinase SYK (Homo sapiens) (UniProt P43405). Put plainly: Inhibition of SYK at 1 uM in presence of 10 uM ATP by Select Screen kinase assay relative to untreated control. The gist of the method:
as §1

Test [5] deals with Casein kinase I isoform gamma-3 (Homo sapiens) (UniProt Q9Y6M4). The test is described as follows: Inhibition of CSNK1G3 at 1 uM in presence of 10 uM ATP by Select Screen kinase assay relative to untreated control. The gist of the method:
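Single-point screen at 1 μM against a panel of 220 purified kinases, run by Invitrogen staff as a SelectScreen profiling service. Read-out is percent inhibition of kinase activity.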

The subject of test [6] is Mast/stem cell growth factor receptor Kit (Homo sapiens), P10721 [T670I]. The test is described as follows: Inhibition of KIT T670I mutant at 1 uM in presence of 10 uM ATP by Select Screen kinase assay relative to untreated control. The gist of the method:
(§2)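 Single-concentration profiling at 1 μM against a panel of 220 purified kinases, run as an outsourced SelectScreen kinase profiling service. Activity is expressed as percent inhibition.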

Test [7] deals with Tyrosine-protein kinase Lyn (Homo sapiens) (UniProt P07948). Put plainly: Inhibition of LYN A at 1 uM in presence of 10 uM ATP by Select Screen kinase assay relative to untreated control. The gist of the method: as §2
Test [8] addresses Dual specificity mitogen-activated protein kinase kinase 1 (Homo sapiens) (UniProt Q02750). Put plainly: Inhibition of MAP2K1 at 1 uM in presence of 100 uM ATP by Select Screen kinase assay relative to untreated control. The gist of the method:
as §2

In test [9] the target is Mitogen-activated protein kinase 1 (Homo sapiens) (UniProt P28482). The test is described as follows: Inhibition of MAPK1 at 1 uM in presence of 10 uM ATP by Select Screen kinase assay relative to untreated control. The gist of the method:
as §2

In test [10] the target is T1, MAP kinase-activated protein kinase 5 (Homo sapiens) (UniProt Q8IW41).
T1 sequence (whole entry): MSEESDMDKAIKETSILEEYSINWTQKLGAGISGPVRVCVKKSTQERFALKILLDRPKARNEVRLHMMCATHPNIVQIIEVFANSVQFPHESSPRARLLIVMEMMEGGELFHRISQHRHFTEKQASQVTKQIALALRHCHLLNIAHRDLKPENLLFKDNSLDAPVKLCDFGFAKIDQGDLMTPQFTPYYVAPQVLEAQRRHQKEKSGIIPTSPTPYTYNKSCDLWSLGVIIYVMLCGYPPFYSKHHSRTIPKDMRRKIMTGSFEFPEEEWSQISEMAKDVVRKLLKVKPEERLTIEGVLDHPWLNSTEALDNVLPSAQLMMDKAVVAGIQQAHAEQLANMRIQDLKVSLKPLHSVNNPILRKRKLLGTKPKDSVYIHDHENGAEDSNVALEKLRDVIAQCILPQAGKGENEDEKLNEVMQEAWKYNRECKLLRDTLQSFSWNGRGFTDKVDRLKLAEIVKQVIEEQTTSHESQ
Put plainly: Inhibition of MAPKAPK5 at 1 uM in presence of 10 uM ATP by Select Screen kinase assay relative to untreated control. An outline of the steps: as §2

For test [11], the target named is Serine/threonine-protein kinase MARK2 (Homo sapiens) (UniProt Q7KZI7). The test is described as follows: Inhibition of MARK2 at 1 uM in presence of 10 uM ATP by Select Screen kinase assay relative to untreated control. The gist of the method: as §2
For test [12], the target named is T2, Serine/threonine-protein kinase Nek1 (Homo sapiens) (UniProt Q96PY6).
T2 sequence (whole entry): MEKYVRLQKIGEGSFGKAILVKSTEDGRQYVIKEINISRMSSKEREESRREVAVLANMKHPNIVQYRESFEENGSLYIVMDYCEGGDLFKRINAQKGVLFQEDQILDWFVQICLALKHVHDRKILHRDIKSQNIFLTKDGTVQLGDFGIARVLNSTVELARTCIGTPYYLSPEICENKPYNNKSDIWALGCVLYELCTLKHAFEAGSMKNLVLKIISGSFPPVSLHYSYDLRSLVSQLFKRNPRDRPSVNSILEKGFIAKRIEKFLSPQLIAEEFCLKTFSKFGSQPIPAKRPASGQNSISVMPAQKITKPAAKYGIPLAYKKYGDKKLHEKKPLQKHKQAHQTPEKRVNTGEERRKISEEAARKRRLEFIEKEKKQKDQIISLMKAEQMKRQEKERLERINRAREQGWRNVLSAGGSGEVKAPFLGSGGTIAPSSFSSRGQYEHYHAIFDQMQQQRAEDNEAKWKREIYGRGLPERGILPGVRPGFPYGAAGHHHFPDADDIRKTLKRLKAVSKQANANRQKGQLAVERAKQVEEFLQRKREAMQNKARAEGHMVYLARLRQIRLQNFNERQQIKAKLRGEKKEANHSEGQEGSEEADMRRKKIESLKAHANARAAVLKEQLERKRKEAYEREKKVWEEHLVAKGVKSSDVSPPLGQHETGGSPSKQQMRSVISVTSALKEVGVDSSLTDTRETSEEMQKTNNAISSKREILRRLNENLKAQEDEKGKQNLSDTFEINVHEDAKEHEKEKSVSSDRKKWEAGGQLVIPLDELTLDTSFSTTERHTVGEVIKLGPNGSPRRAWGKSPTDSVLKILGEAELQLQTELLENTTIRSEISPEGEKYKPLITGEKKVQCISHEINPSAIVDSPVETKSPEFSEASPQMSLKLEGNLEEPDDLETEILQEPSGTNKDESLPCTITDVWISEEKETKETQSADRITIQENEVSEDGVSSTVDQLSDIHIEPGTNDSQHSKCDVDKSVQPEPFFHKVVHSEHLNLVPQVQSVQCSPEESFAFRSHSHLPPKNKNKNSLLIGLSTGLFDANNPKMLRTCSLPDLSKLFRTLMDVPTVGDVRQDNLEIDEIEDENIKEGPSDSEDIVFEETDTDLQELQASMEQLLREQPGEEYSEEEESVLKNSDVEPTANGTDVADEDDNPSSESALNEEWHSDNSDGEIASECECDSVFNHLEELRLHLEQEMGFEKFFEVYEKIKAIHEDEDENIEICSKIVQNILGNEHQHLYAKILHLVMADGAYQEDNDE
Put plainly: Inhibition of NEK1 at 1 uM in presence of 10 uM ATP by Select Screen kinase assay relative to untreated control. An outline of the steps:
as §2

In test [13] the target is Serine/threonine-protein kinase Nek7 (Homo sapiens) (UniProt Q8TDX7). The test is described as follows: Inhibition of NEK7 at 1 uM in presence of 100 uM ATP by Select Screen kinase assay relative to untreated control. An outline of the steps:
as §1

Casein kinase I isoform gamma-3 (Homo sapiens), sequence (Q9Y6M4 whole entry, looked up, canonical isoform): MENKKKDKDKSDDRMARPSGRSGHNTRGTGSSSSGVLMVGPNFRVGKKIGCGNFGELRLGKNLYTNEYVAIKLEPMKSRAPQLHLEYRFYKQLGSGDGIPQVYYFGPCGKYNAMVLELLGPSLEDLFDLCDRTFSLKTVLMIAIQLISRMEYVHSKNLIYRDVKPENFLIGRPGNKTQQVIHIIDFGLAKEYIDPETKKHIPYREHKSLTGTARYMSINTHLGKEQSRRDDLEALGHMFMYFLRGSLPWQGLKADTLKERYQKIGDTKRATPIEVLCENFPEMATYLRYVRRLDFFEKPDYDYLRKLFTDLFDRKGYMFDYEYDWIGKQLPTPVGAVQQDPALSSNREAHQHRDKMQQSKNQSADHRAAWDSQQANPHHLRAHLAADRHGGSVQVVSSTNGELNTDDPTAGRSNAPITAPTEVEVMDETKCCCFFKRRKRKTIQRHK
Serine/threonine-protein kinase MARK2 (Homo sapiens), sequence (Q7KZI7 whole entry): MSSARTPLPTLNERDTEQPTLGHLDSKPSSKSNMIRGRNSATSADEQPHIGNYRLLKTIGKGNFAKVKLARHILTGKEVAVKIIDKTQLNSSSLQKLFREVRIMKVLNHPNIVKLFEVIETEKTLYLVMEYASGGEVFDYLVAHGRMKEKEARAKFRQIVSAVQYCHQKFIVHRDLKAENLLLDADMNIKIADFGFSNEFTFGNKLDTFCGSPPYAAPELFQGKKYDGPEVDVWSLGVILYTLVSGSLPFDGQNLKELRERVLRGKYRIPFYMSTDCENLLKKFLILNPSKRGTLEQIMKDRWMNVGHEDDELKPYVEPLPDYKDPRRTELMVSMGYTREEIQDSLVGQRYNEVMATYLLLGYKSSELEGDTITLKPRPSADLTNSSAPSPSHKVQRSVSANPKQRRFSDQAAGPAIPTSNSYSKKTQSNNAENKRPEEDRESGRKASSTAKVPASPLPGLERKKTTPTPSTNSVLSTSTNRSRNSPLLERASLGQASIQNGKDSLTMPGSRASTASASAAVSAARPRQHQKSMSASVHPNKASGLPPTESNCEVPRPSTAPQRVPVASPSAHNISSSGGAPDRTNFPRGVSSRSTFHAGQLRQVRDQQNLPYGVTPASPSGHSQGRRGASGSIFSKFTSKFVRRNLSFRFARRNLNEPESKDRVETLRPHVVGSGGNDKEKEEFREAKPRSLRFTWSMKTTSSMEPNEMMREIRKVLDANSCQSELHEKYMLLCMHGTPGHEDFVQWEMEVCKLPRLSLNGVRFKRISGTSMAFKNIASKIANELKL
Mitogen-activated protein kinase 1 (Homo sapiens), sequence (P28482 whole entry): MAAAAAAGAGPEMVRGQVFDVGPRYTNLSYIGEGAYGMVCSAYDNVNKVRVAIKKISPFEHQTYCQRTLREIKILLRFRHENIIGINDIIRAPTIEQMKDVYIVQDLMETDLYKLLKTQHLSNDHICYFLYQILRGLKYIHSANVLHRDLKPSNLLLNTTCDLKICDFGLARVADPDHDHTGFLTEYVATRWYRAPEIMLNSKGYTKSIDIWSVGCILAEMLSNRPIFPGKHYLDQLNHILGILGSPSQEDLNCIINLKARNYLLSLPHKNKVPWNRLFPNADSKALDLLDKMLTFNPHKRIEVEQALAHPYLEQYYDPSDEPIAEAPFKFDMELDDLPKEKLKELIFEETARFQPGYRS
Mast/stem cell growth factor receptor Kit (Homo sapiens), P10721 [T670I], sequence (P10721 whole entry T670I): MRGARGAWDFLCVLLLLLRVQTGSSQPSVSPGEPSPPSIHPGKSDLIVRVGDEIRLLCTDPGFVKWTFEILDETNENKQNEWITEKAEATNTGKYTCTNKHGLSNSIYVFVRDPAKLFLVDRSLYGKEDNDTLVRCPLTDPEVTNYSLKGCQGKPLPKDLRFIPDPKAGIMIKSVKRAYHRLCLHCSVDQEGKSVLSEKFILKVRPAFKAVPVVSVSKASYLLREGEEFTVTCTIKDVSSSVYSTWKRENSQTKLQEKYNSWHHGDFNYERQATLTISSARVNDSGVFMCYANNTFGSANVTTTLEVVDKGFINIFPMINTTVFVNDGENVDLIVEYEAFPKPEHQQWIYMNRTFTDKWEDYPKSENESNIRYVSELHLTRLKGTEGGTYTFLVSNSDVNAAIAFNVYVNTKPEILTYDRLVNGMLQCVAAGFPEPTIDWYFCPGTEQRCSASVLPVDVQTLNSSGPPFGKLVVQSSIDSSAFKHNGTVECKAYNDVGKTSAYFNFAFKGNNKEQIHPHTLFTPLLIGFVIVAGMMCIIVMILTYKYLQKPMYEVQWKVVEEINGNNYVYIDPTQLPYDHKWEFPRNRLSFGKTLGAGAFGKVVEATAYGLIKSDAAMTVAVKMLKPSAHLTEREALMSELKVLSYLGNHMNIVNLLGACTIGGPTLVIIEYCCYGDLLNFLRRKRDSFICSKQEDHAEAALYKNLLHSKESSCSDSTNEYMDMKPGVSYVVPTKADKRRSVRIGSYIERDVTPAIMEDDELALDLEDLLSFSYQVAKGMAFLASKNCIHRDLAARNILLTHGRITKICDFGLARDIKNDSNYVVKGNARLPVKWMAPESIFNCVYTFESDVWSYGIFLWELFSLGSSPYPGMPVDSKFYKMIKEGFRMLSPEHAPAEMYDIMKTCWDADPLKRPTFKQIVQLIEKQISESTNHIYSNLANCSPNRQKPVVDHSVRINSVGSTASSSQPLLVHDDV
SRSF protein kinase 1 (Homo sapiens), sequence (Q96SB4 whole entry): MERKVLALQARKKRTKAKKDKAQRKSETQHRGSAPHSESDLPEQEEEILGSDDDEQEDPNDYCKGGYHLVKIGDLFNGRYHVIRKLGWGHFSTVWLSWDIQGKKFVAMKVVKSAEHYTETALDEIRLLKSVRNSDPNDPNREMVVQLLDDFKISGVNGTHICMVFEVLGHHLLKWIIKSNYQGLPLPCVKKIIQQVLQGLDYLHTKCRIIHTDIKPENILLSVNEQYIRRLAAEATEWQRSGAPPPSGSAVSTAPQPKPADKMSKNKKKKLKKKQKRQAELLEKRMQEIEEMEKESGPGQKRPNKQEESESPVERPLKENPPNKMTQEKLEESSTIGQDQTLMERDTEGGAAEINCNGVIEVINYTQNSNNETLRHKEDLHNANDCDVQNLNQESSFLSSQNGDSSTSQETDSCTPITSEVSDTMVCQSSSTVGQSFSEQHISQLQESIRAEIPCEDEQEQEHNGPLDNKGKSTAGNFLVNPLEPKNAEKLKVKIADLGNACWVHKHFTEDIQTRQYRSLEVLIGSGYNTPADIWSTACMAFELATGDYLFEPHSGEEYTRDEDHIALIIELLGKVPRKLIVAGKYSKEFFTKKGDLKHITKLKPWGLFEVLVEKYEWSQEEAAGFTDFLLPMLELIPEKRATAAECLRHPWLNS
Serine/threonine-protein kinase Nek7 (Homo sapiens), sequence (Q8TDX7 whole entry, looked up): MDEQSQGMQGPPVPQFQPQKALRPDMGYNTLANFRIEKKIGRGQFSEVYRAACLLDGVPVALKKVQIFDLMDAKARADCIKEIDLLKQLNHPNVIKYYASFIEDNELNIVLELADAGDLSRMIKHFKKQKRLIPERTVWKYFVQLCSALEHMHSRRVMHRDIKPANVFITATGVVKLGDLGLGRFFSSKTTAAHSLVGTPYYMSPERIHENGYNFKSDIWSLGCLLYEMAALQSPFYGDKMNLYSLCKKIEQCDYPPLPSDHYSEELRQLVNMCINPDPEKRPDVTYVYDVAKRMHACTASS
SRSF protein kinase 2 (Homo sapiens), sequence (P78362 whole entry, looked up): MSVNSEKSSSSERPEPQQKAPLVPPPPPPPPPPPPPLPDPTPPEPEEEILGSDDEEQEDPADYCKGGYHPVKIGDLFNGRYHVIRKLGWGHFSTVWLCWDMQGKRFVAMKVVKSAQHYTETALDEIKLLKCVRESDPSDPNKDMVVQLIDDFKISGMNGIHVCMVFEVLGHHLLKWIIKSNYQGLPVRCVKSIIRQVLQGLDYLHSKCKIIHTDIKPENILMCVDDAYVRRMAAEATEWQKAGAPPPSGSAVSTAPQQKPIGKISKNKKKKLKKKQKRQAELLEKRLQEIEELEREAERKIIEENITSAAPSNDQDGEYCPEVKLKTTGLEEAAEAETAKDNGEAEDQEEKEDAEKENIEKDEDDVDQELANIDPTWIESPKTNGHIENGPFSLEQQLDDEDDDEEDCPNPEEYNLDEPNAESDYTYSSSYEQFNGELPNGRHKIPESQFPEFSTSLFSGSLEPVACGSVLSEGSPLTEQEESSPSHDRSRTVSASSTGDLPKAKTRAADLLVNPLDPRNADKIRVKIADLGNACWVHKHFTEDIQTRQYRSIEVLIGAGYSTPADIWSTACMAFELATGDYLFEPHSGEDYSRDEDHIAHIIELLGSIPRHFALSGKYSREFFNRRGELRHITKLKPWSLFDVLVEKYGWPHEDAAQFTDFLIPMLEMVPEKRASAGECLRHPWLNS
Dual specificity mitogen-activated protein kinase kinase 1 (Homo sapiens), sequence (Q02750 whole entry): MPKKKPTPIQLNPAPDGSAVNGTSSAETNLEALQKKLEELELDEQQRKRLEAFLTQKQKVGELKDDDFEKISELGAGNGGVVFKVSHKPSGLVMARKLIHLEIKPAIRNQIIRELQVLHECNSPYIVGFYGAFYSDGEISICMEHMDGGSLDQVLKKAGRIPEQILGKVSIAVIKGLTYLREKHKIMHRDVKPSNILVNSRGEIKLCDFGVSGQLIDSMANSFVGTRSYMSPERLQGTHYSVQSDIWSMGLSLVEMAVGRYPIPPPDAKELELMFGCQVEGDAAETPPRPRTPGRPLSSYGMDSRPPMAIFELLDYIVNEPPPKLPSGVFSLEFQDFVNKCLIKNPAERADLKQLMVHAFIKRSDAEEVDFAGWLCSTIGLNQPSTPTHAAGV

For the compound `COc1ccccc1N1CCN(c2ncnc3[nH]nc(Br)c23)CC1`, the inhibition in test [1] is 21%; in test [2], 12%; in test [3], 4%; in test [4], 12%; in test [5] it was 8%; in test [6], 11%. In addition, the inhibition was 13% in [7]; 12% in test [8]; 11% in test [9]; 4% in test [10]; 26% in test [11]; 18% in test [12]. Besides, in test [13], the inhibition was 13%.
Turning to `Cc1n[nH]c2ccc(-c3cncc(OC[C@@H](N)Cc4c[nH]c5ccccc45)c3)cc12`, the inhibition in test [1] is 17%; in test [2] it was 27%; in test [3], 39%; in test [4], 0%; in test [5], 57%; in test [6], 0%. In addition, the inhibition in test [7] was 8%; in test [8], 42%; in [9], 61%; in test [10], 10%; in test [11], 68%; in test [12], 44%. The inhibition in test [13] came out at 1%.
Take `O=C(NCCCNc1nc(Nc2cccc(NC(=O)N3CCCC3)c2)ncc1I)c1cccs1`: the inhibition was 5% in test [1]; 12% in test [2]; 5% in test [3]; 84% in test [4]; 14% in test [5]; 29% in [6]. Also, the inhibition in test [7] was found to be 27%; in [8], 67%; in test [9], 52%; in [10], 1%; in [11] it was 93%; in test [12], 92%. Moreover, the inhibition in [13] is 9%.

Values taken from ChEMBL document CHEMBL1250448, “Inhibitor hijacking of Akt activation” (Nat Chem Biol, 2009).
